Results from ChEMBL document CHEMBL4396883, “Discovery of CDK5 Inhibitors through Structure-Guided Approach” (ACS Med Chem Lett, 2019).
Calls of active or inactive are those of the source. The calls are words filed in the database; no cut-off is given here.

Columns and labels:
[1] = molecular target: Cyclin-dependent kinase 5 (Homo sapiens) (UniProt Q00535); experiment: Inhibition of CDK5 in human MOLM13 cells assessed as increase in p27KIP1 level at 5 to 10 uM measured after 24 hrs incubation by Western blot analysis; format: cell-based
Summary of the method: (§1)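 Cells treated for 24 h; lysates immunoblotted for pAkt (S473), pRB (S780), cyclin D1, p27KIP1, and cleaved caspase 3 and 7 (MOLM-13); at least two independent repeats.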

[2] = molecular target: Cyclin-dependent kinase 1/cyclin B1 (Homo sapiens, UniProt P06493); experiment: Inhibition of CDK1/CyclinB1 (unknown origin) using histone H1 (GGGPATPKKAKKL) as substrate incubated for 80 mins in presence of ATP by ADP-Glo kinase assay; format: protein-complex assay
[3] = molecular target: Cyclin-dependent kinase 5 (Homo sapiens) (UniProt Q00535); experiment: Inhibition of CDK5 in human MV4-11 cells assessed as increase in p27KIP1 level at 5 to 10 uM measured after 24 hrs incubation by Western blot analysis; format: cell-based; summary of the method: as §1
MOLM-13 [4] = experiment: Induction of apoptosis in human MOLM13 cells assessed as early apoptotic cells at 10 uM measured after 24 hrs by Annexin V-FITC/PI staining based flow cytometry (reference value: 3.38%); format: functional
[5] = molecular target: Cyclin-dependent kinase 5 (Homo sapiens) (UniProt Q00535); experiment: Inhibition of CDK5 in human MOLM13 cells assessed as increase in caspase3/7 activity at 2.5 to 10 uM measured after 24 hrs by caspase-3/7 glo assay; format: cell-based
Summary of the method: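 MOLM-13 cells treated 24 h; caspase-3/7 activity measured with […]; at least two independent experiments, values given as mean.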

[6] = molecular target: Cyclin-dependent kinase 4/cyclin D1 (Homo sapiens, UniProt P11802); experiment: Inhibition of human recombinant N-terminal GST-tagged CDK4 (S4-E303 residues)/Cyclin D1 (Q4-I295 residues) expressed in sf9 cells using RB-CTF as substrate incubated for 90 mins in presence of ATP by ADP-Glo kinase assay
[7] = molecular target: Cyclin-dependent kinase 2/cyclin E1 (Homo sapiens, UniProt P24941); experiment: Inhibition of CDK2/Cyclin E (unknown origin) incubated for 30 to 120 mins in presence of ATP by ADP-Glo kinase assay; format: protein-complex assay
[8] = molecular target: Cyclin-dependent kinase 5 (Homo sapiens) (UniProt Q00535); experiment: Inhibition of CDK5 in human MOLM13 cells assessed as increase in cleaved caspase 3 level at 5 to 10 uM measured after 24 hrs by western blot analysis; format: cell-based; summary of the method: as §1
MOLM-13 [9] = experiment: Induction of apoptosis in human MOLM13 cells assessed as early apoptotic cells at 2.5 uM measured after 24 hrs by Annexin V-FITC/PI staining based flow cytometry (reference value: 3.38%); format: functional
[10] = molecular target: Cyclin-dependent kinase 5 (Homo sapiens) (UniProt Q00535); experiment: Inhibition of CDK5 in human MV4-11 cells assessed as decrease in cyclin D1 level at 5 to 10 uM measured after 24 hrs incubation by Western blot analysis; format: cell-based; summary of the method: as §1
CDK2/Cyclin A2 = CDK2/Cyclin A2 (Homo sapiens, UniProt P24941); experiment: Inhibition of recombinant full length N-terminal GST tagged human CDK2/CyclinA expressed in baculovirus infected sf9 cells using histone H1 as substrate measured after 30 mins in presence of ATP by ADP-Glo kinase assay
Summary of the method: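 CDK2/cyclin A kinase inhibition; Ki values from the average of at least two experiments.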

[11] = molecular target: Receptor-type tyrosine-protein kinase FLT3 (Homo sapiens, UniProt P36888, ITD); experiment: Inhibition of human recombinant full length GST-fused/His-tagged FLT3 ITD mutant expressed in Sf9 cells using poly (Glu,Tyr) as substrate incubated for 80 mins in presence of ATP by ADP-Glo kinase assay
[12] = molecular target: Cyclin-dependent kinase 5 (Homo sapiens) (UniProt Q00535); experiment: Inhibition of CDK5 in human MOLM13 cells assessed as decrease in phosphorylated RB protein level at 5 to 10 uM measured after 24 hrs incubation by Western blot analysis; format: cell-based; summary of the method: as §1
MOLM-13 [13] = experiment: Induction of apoptosis in human MOLM13 cells assessed as late apoptotic cells at 10 uM measured after 24 hrs by Annexin V-FITC/PI staining based flow cytometry (reference value: 1.94%); format: functional
[14] = molecular target: CDK2/Cyclin A2 (Homo sapiens) (UniProt P24941+P20248); experiment: Inhibition of recombinant full length N-terminal GST tagged human CDK2/CyclinA expressed in baculovirus infected sf9 cells using histone H1 as substrate at 10 uM measured after 30 mins in presence of ATP by ADP-Glo kinase assay relative to control
CDK9/cyclin T1 = CDK9/cyclin T1 (Homo sapiens, UniProt P50750); experiment: Inhibition of human recombinant full length N-terminal GST His6 fused CDK9 (M1 to F372 residues/ N-terminal His6 tagged Cyclin T1 (M1 to K726 residues) expressed in sf9 cells using RBER-IRStide as substrate incubated for 90 mins in presence of ATP by ADP-Glo kinase assay
MV4-11 [15] = experiment: Cell cycle arrest in human MV4-11 cells assessed as accumulation at G1 phase at 2.5 to 10 uM measured after 24 hrs by propidium iodide staining based flow cytometry analysis; format: functional
Summary of the method: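 MV4-11 cells treated 24 h at 2.5 and 10 μM; cell-cycle phase distribution (sub-G1, G1, S, G2/M) by flow cytometry; at least two independent experiments, numerical data as mean value.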

[16] = molecular target: Cyclin-dependent kinase 5 (Homo sapiens) (UniProt Q00535); experiment: Inhibition of CDK5 in human MOLM13 cells assessed as decrease in phosphorylated Akt protein level at 5 to 10 uM measured after 24 hrs incubation by Western blot analysis; format: cell-based; summary of the method: as §1
[17] = molecular target: Cyclin-dependent kinase 5 (Homo sapiens) (UniProt Q00535); experiment: Inhibition of CDK5 in human MV4-11 cells assessed as decrease in phosphorylated Akt protein level at 5 to 10 uM measured after 24 hrs incubation by Western blot analysis; format: cell-based; summary of the method: as §1
[18] = molecular target: Cyclin-dependent kinase 5 (Homo sapiens) (UniProt Q00535); experiment: Inhibition of CDK5 in human MV4-11 cells assessed as decrease in phosphorylated RB protein level at 5 to 10 uM measured after 24 hrs incubation by Western blot analysis; format: cell-based; summary of the method: as §1
MV4-11 [19] = experiment: Antiproliferative activity against human MV4-11 cells assessed as growth inhibition measured after 72 hrs by resazurin assay; format: functional; settings: MV4-11, 72 h
Summary of the method: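 Leukemia cells exposed to compound for 72 h; viability read by resazurin reduction. GI50 (concentration giving 50% inhibition of proliferation) reported as mean ± SD of three independent experiments.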

[20] = molecular target: Cyclin-dependent kinase 5/CDK5 activator 1 (Homo sapiens, UniProt Q00535); experiment: Inhibition of recombinant full length N-terminal GST tagged human CDK5/p25 expressed in baculovirus infected sf9 cells using histone H1 as substrate measured after 60 mins in presence of ATP by ADP-Glo kinase assay; format: cell-based
MOLM-13 [21] = experiment: Induction of apoptosis in human MOLM13 cells assessed as late apoptotic cells at 2.5 uM measured after 24 hrs by Annexin V-FITC/PI staining based flow cytometry (reference value: 1.94%); format: functional
CDK7/Cyclin H/MNAT1 = CDK7/Cyclin H/MNAT1 (Homo sapiens, UniProt P50613); experiment: Inhibition of CDK7/cyclinH/MAT1 (unknown origin) using RBER-IRStide as substrate incubated for 120 mins in presence of ATP by ADP-Glo kinase assay; format: protein-complex assay
[22] = molecular target: Cyclin-dependent kinase 5 (Homo sapiens) (UniProt Q00535); experiment: Inhibition of CDK5 in human MOLM13 cells assessed as decrease in cyclin D1 level at 5 to 10 uM measured after 24 hrs incubation by Western blot analysis; format: cell-based; summary of the method: as §1
[23] = molecular target: Cyclin-dependent kinase 5 (Homo sapiens) (UniProt Q00535); experiment: Inhibition of CDK5 in human MOLM13 cells assessed as decrease in p21CIP1 level at 5 to 10 uM measured after 24 hrs by western blot analysis; format: cell-based

Sequence of Cyclin-dependent kinase 5 (Homo sapiens) (Q00535 whole entry, looked up): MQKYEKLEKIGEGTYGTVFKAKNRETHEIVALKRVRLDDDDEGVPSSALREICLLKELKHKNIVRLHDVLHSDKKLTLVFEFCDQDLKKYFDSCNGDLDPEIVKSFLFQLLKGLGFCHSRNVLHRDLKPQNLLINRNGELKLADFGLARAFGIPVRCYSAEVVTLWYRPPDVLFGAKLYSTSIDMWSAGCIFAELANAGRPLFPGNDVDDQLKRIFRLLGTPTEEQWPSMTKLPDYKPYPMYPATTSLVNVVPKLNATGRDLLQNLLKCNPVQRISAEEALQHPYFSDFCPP
Sequence of Cyclin-dependent kinase 5/CDK5 activator 1 (Q00535 whole entry): as the sequence (Q00535 whole entry, looked up) above
Sequence of Cyclin-dependent kinase 5/CDK5 activator 1 (Q15078 whole entry, further chain): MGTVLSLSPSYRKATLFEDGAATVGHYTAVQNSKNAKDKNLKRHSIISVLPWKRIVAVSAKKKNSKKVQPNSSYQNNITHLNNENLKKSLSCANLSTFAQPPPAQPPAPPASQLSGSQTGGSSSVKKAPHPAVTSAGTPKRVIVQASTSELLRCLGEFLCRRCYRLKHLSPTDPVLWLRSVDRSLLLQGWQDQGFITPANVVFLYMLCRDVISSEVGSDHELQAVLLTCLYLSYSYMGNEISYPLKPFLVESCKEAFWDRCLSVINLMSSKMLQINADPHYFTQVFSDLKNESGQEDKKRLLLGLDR
Sequence of Receptor-type tyrosine-protein kinase FLT3 (P36888 whole entry, looked up, stated change not applied, the tested form may be a part): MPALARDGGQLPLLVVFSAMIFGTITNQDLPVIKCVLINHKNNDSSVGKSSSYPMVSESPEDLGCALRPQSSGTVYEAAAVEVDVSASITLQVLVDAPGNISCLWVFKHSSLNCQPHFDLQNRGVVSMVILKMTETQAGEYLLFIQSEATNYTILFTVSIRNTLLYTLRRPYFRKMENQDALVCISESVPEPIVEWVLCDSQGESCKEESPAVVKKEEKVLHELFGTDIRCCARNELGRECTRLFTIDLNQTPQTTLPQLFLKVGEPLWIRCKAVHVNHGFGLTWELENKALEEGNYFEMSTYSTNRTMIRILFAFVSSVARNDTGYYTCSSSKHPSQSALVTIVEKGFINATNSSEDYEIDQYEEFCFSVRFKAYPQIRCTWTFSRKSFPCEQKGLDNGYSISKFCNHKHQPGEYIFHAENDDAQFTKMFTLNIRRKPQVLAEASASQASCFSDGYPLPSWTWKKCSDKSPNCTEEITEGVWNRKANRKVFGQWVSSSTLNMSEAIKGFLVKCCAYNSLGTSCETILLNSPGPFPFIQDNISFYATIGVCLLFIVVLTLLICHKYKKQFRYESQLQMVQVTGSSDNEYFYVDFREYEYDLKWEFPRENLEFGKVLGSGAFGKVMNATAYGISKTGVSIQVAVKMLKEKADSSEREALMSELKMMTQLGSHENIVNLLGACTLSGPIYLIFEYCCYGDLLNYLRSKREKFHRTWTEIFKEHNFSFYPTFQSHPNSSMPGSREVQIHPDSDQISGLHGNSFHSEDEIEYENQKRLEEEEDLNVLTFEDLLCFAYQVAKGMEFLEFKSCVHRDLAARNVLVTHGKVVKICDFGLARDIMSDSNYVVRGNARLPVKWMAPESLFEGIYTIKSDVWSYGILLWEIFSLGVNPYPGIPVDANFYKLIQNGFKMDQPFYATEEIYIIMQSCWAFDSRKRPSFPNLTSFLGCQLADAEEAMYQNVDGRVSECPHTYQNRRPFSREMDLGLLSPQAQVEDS
Sequence of CDK7/Cyclin H/MNAT1 (P51946 whole entry): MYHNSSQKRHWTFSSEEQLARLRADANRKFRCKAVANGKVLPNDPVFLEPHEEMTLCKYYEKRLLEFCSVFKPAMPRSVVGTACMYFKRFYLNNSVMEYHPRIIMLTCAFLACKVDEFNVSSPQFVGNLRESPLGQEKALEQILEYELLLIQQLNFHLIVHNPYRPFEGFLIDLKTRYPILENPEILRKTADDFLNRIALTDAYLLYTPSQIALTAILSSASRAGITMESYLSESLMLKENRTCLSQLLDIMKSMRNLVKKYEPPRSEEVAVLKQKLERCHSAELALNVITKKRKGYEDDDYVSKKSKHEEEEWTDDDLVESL
Sequence of CDK7/Cyclin H/MNAT1 (P50613 whole entry): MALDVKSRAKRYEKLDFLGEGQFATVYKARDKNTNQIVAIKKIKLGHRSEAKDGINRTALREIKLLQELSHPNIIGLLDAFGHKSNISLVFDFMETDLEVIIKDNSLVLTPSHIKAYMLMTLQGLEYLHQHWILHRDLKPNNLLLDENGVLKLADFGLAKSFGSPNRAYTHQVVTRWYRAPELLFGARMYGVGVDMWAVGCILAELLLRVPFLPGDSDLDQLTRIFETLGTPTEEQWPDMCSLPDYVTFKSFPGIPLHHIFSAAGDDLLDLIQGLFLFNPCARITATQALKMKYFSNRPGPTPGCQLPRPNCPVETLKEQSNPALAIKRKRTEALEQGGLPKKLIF
Sequence of CDK7/Cyclin H/MNAT1 (P51948 whole entry, further chain): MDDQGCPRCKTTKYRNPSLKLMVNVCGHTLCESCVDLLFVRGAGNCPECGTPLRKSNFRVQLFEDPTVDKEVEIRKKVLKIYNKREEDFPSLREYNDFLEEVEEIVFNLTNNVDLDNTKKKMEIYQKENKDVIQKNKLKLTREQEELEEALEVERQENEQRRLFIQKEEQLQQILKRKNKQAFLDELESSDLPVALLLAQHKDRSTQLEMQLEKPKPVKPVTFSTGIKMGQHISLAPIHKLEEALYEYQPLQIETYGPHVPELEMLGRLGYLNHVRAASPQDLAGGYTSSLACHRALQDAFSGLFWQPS
Sequence of Cyclin-dependent kinase 4/cyclin D1 (P11802 whole entry, the tested form may be a part): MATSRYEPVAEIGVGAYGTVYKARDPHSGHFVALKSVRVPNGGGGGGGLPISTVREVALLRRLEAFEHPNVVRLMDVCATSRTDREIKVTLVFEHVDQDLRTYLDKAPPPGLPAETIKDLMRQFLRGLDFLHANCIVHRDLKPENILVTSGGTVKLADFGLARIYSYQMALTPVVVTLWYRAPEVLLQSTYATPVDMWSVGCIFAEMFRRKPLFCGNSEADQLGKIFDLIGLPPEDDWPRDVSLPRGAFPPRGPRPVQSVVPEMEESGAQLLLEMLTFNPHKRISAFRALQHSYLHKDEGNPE
Sequence of Cyclin-dependent kinase 4/cyclin D1 (P24385 whole entry, further chain, the tested form may be a part): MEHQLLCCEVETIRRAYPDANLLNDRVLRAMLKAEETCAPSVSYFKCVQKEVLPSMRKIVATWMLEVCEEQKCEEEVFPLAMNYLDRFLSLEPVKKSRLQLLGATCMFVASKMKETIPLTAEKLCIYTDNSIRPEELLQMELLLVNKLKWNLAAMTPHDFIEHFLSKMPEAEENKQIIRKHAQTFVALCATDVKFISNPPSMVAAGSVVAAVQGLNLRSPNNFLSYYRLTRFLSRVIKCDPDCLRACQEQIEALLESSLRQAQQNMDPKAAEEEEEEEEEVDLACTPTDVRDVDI
Sequence of Cyclin-dependent kinase 1/cyclin B1 (P06493 whole entry): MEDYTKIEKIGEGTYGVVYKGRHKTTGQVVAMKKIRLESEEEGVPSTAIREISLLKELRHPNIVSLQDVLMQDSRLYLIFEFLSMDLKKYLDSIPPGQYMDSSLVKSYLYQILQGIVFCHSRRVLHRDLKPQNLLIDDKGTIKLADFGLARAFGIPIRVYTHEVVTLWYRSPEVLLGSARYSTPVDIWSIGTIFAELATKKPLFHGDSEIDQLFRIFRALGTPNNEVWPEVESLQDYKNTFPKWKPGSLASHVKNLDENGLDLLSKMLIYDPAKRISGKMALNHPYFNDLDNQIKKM
Sequence of Cyclin-dependent kinase 1/cyclin B1 (P14635 whole entry, further chain): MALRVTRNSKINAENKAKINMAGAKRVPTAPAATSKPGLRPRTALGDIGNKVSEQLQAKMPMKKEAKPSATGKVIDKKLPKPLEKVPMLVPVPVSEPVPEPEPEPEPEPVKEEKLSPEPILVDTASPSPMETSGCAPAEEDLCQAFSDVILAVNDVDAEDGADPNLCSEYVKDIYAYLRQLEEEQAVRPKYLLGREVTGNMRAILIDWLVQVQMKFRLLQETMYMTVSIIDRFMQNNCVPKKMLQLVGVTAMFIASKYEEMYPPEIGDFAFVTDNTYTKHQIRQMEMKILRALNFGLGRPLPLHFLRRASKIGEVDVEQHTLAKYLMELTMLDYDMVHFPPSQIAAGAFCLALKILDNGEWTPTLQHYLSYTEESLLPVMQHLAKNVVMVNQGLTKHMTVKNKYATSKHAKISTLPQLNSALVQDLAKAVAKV

| Compound | Activity [1] | Ki [2] | Activity [3] | Activity (MOLM-13 [4]) | Activity [5] | Ki [6] | Ki [7] | Activity [8] | Activity (MOLM-13 [9]) | inhibition [10] | Ki (CDK2/Cyclin A2) | IC50 [11] | inhibition [12] | Activity (MOLM-13 [13]) | inhibition [14] | Ki (CDK9/cyclin T1) | Activity (MV4-11 [15]) | inhibition [16] | inhibition [17] | inhibition [18] | other results |
| --- | --- | --- | --- | --- | --- | --- | --- | --- | --- | --- | --- | --- | --- | --- | --- | --- | --- | --- | --- | --- | --- |
| NS(=O)(=O)c1cccc(Nc2ncc3c(n2)CCCC3)c1 | Active | 2.61 µM | Active | 18.34% | Active | > 5 µM | 1 µM | Active | 10.05% | Active | 0.27 µM | 1.48 µM | Active | 6.16% | 95% | 1 µM | Active | Active | Active | Active | GI50 (MV4-11 [19]): 2.55 µM; Ki [20]: 0.16 µM; Activity (MOLM-13 [21]): 3.43%; Ki (CDK7/Cyclin H/MNAT1): > 5 µM; inhibition [22]: Active; inhibition [23]: Active |
| Cc1cccc(Nc2ncc3c(n2)CCCC3)c1 | Active | 2.36 µM | Active | 30.11% | Active | > 5 µM | > 5 µM | Active | 8.31% | Active | 3.32 µM | > 10 µM | Active | 7.92% | 72% | > 5 µM | Active | Active | Active | Active | GI50 (MV4-11 [19]): 3.29 µM; Ki [20]: 0.8 µM; Activity (MOLM-13 [21]): 2.68%; Ki (CDK7/Cyclin H/MNAT1): > 5 µM; inhibition [22]: Active; inhibition [23]: Active |
